Laboratory results as given in ChEMBL document CHEMBL1156924, “Structure-activity relationships of diphenylpiperazine N-type calcium channel inhibitors” (Bioorg Med Chem Lett, 2010).
≈ marks a conversion by molar mass, not a printed value.

What was measured:
[1] = target: N-type calcium channel alpha-1b/alpha2delta-1/beta-1b (Homo sapiens, UniProt Q00975); test: Inhibition of N type calcium channel alpha-1b/alpha-2-delta-1/beta-1b expressed in HEK293 cells at holding potential of -100 mV by whole-cell patch clamp method; assay type: cell-based
Chain of N-type calcium channel alpha-1b/alpha2delta-1/beta-1b (Q00975 whole entry): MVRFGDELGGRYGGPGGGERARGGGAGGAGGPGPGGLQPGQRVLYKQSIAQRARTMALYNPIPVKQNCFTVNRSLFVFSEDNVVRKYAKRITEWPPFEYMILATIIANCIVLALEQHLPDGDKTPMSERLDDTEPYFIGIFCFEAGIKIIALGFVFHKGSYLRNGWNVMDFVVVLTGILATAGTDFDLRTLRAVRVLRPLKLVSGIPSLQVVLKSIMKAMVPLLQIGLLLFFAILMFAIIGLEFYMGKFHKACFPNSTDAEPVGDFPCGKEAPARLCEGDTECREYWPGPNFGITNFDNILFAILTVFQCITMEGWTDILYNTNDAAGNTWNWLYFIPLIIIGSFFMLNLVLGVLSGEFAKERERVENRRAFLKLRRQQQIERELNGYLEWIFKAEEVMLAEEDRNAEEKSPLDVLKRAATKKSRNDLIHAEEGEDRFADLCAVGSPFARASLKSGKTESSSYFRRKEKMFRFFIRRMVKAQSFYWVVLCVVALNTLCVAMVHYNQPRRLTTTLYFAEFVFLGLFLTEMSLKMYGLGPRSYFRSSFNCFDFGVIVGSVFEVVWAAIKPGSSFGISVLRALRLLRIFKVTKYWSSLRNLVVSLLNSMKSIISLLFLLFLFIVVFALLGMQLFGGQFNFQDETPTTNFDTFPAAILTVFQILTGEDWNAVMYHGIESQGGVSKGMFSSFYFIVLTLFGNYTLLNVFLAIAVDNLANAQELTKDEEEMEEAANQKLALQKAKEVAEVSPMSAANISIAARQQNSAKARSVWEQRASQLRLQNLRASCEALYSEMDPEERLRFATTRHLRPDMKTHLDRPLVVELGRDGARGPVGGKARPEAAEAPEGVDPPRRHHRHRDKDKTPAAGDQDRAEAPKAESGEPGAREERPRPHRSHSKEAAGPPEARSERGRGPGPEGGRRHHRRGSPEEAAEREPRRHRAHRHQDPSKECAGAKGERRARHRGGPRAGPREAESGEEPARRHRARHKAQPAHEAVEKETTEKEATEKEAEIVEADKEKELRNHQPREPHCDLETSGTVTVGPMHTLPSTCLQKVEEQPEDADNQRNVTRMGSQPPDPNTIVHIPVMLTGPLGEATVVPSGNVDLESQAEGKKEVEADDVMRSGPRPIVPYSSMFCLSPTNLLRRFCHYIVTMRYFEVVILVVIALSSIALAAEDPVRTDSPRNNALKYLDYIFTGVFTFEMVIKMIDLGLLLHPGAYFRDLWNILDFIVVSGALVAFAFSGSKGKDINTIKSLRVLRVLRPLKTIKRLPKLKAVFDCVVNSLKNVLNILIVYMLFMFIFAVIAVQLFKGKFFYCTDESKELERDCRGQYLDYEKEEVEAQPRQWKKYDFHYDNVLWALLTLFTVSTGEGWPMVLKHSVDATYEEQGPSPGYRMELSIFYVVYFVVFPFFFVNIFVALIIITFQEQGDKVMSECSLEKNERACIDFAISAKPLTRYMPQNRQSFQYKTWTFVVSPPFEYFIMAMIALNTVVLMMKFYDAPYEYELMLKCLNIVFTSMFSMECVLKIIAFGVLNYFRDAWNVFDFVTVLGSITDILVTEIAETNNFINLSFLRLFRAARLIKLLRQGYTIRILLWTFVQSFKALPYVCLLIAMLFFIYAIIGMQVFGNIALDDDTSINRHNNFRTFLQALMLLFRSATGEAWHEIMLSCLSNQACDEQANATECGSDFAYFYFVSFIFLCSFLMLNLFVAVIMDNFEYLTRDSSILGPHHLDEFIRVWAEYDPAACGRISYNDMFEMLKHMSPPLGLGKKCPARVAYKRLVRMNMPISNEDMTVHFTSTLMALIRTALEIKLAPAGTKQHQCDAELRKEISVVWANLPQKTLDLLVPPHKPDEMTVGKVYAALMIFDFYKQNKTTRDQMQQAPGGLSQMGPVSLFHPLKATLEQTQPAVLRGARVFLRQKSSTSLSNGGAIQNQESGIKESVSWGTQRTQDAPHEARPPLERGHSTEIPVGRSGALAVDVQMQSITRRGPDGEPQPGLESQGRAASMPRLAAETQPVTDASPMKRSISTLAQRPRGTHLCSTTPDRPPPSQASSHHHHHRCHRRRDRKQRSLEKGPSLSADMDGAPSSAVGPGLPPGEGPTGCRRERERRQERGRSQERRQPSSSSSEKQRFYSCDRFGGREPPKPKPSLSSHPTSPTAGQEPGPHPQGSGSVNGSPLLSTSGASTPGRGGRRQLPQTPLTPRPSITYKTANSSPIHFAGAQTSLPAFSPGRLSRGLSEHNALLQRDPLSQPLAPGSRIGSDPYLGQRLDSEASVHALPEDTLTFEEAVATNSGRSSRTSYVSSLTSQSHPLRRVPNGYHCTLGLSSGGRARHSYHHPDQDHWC
Chain of N-type calcium channel alpha-1b/alpha2delta-1/beta-1b (P54289 25-956 partner limits assumed): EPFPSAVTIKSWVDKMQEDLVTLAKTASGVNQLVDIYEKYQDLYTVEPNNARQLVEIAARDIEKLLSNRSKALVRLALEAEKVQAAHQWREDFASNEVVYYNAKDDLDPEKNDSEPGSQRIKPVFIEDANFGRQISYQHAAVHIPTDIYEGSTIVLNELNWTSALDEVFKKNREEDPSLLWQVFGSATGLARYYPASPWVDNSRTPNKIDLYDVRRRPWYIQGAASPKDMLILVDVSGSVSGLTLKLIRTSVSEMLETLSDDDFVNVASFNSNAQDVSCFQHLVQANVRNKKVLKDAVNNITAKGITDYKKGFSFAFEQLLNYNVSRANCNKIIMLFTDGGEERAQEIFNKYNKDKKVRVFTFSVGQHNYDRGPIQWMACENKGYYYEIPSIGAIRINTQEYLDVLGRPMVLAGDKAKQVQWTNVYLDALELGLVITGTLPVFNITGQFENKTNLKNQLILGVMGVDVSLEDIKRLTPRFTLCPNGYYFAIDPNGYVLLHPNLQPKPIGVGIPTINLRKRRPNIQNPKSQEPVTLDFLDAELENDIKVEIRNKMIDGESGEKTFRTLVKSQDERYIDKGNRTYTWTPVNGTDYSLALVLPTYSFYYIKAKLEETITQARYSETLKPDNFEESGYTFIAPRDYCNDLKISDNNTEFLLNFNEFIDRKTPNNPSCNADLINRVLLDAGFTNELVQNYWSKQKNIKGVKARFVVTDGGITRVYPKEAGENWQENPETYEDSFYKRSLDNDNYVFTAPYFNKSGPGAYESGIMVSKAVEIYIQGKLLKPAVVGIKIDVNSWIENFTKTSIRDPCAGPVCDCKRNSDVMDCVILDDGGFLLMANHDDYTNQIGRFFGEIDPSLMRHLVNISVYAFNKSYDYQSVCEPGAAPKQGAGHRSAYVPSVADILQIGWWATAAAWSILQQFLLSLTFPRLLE
Chain of N-type calcium channel alpha-1b/alpha2delta-1/beta-1b (P54289 957-1103 partner limits assumed): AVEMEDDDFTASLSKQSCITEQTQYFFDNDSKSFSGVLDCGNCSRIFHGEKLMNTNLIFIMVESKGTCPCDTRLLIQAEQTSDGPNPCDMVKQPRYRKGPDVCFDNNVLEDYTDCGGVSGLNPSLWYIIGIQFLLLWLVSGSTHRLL
Chain of N-type calcium channel alpha-1b/alpha2delta-1/beta-1b (Q02641 whole entry partner): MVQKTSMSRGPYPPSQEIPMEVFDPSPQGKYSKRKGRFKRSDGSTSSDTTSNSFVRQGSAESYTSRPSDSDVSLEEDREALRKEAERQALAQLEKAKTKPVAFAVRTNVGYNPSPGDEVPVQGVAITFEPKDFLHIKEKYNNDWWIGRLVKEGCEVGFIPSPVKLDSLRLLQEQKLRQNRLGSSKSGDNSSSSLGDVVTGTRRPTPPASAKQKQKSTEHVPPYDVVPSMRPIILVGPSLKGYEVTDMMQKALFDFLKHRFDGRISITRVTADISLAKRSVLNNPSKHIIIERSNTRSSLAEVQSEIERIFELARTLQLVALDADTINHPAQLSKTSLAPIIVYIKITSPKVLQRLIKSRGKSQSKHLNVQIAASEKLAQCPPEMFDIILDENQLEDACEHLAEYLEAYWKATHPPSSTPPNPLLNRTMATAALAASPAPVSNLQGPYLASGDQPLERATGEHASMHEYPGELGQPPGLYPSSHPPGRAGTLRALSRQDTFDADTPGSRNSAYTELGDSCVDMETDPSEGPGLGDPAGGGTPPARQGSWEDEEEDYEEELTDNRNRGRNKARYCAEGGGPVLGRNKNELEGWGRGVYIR

[2] = target: T1, Voltage-dependent L-type calcium channel alpha1C/alpha2delta/beta1b (Homo sapiens, UniProt Q13936); test: Inhibition of L type calcium channel alpha-1c/alpha-2-delta-1/beta-1b expressed in HEK293 cells in presence of -100 mV holding potential by whole-cell patch clamp method; assay type: cell-based
In short: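 Manual whole-cell patch clamp in HEK cells transiently expressing rat CaV2.2 (N-type) or CaV1.2 (L-type) with α2δ-1 and β1b. Barium currents (5 mM BaCl2 external, pH 7.2; Cs-methanesulfonate internal) were stepped from −100 mV to +10 mV, using 3–5 cells per compound. Estimated IC50 = [D]/((1/fr) − 1), calculated from a single concentration assuming 1:1 binding.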

[3] = target: T1, Voltage-dependent L-type calcium channel alpha1C/alpha2delta/beta1b; test: Inhibition of L-type calcium channel alpha-1c/alpha-2-delta-1/beta-1b expressed in HEK293 cells by FLIPR method; assay type: cell-based
In short: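 HEK cells stably co-expressing CaV1.2 and Kir2.3 were loaded with Fluo-4 (45 min, 29 °C) and held in 30 mM KCl buffer (pH 7.4), giving a partially inactivated state. Calcium entry was evoked with 130 mM KCl stimulation buffer and fluorescence read for 3 min. An 8-point concentration series (0.003–10) was fitted with a logistic function.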

[4] = Aqueous solubility at pH 7.4; assay type: physicochemical
In short: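 Thermodynamic equilibrium solubility following the OECD water solubility method. Quantification was by LC/MS/MS, interpolating saturation solubility from a regression calibration curve of standards.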

Rattus norvegicus [5] = test: Analgesic activity in Sprague-Dawley rat assessed as inhibition of spinal nerve injury-induced mechanical allodynia at 30 mg/kg, po after 60-90 mins; assay type: functional; parameters: scale not given: the % may be the effect or the level left
In short: (§1)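 Chung spinal nerve ligation model in male Sprague-Dawley rats (200–300 g), operated under halothane. Dosing was a single 30 mg/kg oral dose in propylene glycol (3 ml/kg), n = 5–7, given after baseline testing. Mechanical allodynia was measured as von Frey paw-withdrawal threshold and thermal hyperalgesia by paw withdrawal. Testing ran at 30 min intervals to 120 min, and the value reported is maximum % activity.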

Rattus norvegicus [6] = test: Analgesic activity in Sprague-Dawley rat assessed as inhibition of spinal nerve injury-induced thermal hyperalgesia at 30 mg/kg, po after 60-90 mins; assay type: functional; parameters: scale not given: the % may be the effect or the level left; in short: as §1
[7] = Cmax at Sprague-Dawley rat at 2 mg/kg, iv; assay type: ADME, organism-based; parameters: dose 2 mg/kg, route intravenous; conditions: in vivo
[8] = AUC (0 to 24 hrs) at Sprague-Dawley rat at 2 mg/kg, iv; assay type: ADME, organism-based; parameters: time < 24 hr, dose 2 mg/kg, route intravenous; conditions: plasma
[9] = Half life at Sprague-Dawley rat at 2 mg/kg, iv; assay type: ADME, organism-based; parameters: dose 2 mg/kg, route intravenous; conditions: in vivo
[10] = Cmax at Sprague-Dawley rat at 10 mg/kg, po; assay type: ADME, organism-based; parameters: dose 10 mg/kg, route oral; conditions: in vivo
In short: (§2)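 Rat plasma PK after a single 10 mg/kg oral dose, with a 2 mg/kg intravenous arm used for comparison. Results are means of 2–3 animals. […] Cmax is the highest observed plasma level and Tmax the time at which it occurs. t1/2 is the terminal elimination half-life.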

[11] = Tmax at Sprague-Dawley rat at 10 mg/kg, po; assay type: ADME, organism-based; parameters: dose 10 mg/kg, route oral; conditions: in vivo; in short: as §2
[12] = AUC (0 to 24 hrs) at Sprague-Dawley rat at 10 mg/kg, po; assay type: ADME, organism-based; parameters: time < 24 hr, dose 10 mg/kg, route oral; conditions: plasma; in short: as §2
[13] = Half life at Sprague-Dawley rat at 10 mg/kg, po; assay type: ADME, organism-based; parameters: dose 10 mg/kg, route oral; conditions: in vivo; in short: as §2
[14] = Oral bioavailability at Sprague-Dawley rat at 10 mg/kg; assay type: ADME, organism-based; conditions: in vivo; in short: as §2

`O=C(CC(c1ccccc1)c1ccccc1)N1CCN(C(c2ccccc2)c2cccc(C(F)(F)F)c2)CC1` (centres undefined) gave an IC50 [1] of 0.11 µM, an IC50 [2] of 6.6 µM and an IC50 [3] of 1.8 µM. For the same compound, the solubility [4] was 0.14 µg/mL (≈ 0.265 µM), the Activity (Rattus norvegicus [5]) was 2.6% and the Activity (Rattus norvegicus [6]) was 24.2%. For the same compound, the Cmax [7] was 2540 nM, the AUC(0-t) at 24 h [8] was 1.44 µM·h and the half-life [9] was 5 h. The Cmax [10] was 518 nM, the Tmax [11] was 5 h and the AUC(0-t) at 24 h [12] was 4.67 µM·h. It also gave a half-life [13] of 4 h and a bioavailability [14] of 65%.
